Experimental data from different studies.
Protocols differ between the studies behind these lines.
Cell line: WI-38
Observed: cell growth or viability

`C#CCOc1cc(C(=O)Nc2cc(OCCN)c3ccccc3n2)nc(C(=O)Nc2cc(OCCN)c3ccccc3n2)c1` has an IC50 of 4 µM (ATP luminescence; 72 h).
For `N#Cc1cc2c(-c3ccccc3)n[nH]c2c(Nc2ccccc2)n1`, the IC50 was > 10 µM (MTS; 48 h).
With `Cc1nc(Nc2ncc(C(=O)Nc3c(C)cccc3Cl)s2)cc(N2CCN(CCO)CC2)n1` the EC50 was 0.7 µM (MTT; 72 h).
`Cc1cccc(-n2ncc(Br)c(Br)c2=O)c1` gave an IC50 of 2.61 µM (resazurin; 96 h).
The IC50 of `CN(C)CCCOc1cc(NC(=O)c2cccc(C(=O)Nc3cc(OCCCN(C)C)c4ccccc4n3)n2)nc2ccccc12` is reported as 2.1 µM (ATP luminescence; 72 h).
`c1ccc(CNCc2cc3c(-c4ccccc4)n[nH]c3c(Nc3ccccc3)n2)cc1` gave an IC50 of 8.2 µM (MTS; 48 h).
`C=C(c1ccc(C(=O)O)cc1)c1cc2c(cc1C)C(C)(C)CCC2(C)C` has an EC50 of 76 µM (MTT; 72 h).
`CN(C)CCCOc1cc(NC(=O)c2cc(Cl)cc(C(=O)Nc3cc(OCCCN(C)C)c4ccccc4n3)n2)nc2ccccc12` gave an IC50 of 3.6 µM (ATP luminescence; 72 h).
With `COc1cc(Nc2nc(C#N)cc3c(-c4ccccc4)n[nH]c23)cc(OC)c1OC` the IC50 was > 10 µM (MTS; 48 h).
`CS(=O)(=O)CCNCc1ccc(-c2ccc3ncnc(Nc4ccc(OCc5cccc(F)c5)c(Cl)c4)c3c2)o1` gave an EC50 of 32 µM (MTT; 72 h).
